Measurements taken from ChEMBL document CHEMBL1137747, “Fullerene derivatized s-triazine analogues as antimicrobial agents” (2009).
≈ marks a conversion by molar mass, not a printed value. Calls of active or inactive are those of the source. The rule behind the calls is not given here.

Key:
Escherichia coli = test: Antibacterial activity against Escherichia coli at 100 ug/ml by disk diffusion method; assay type: functional; settings: for zone of inhibition at 100 µg/mL: read-out: IZ
Procedure, shortened: (§1)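 Agar disc diffusion on nutrient agar plates. Inoculum of […] (0.5 McFarland) spread evenly over the agar surface. Whatman filter paper discs, 6.25 mm diameter, dry-heat sterilized at 140 °C for 1 h, soaked in test solution and placed on the agar. Plates inverted and incubated 24 h at 37 °C. Solvent and growth controls and a ciprofloxacin reference run alongside. Inhibition zones measured.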

Klebsiella pneumoniae [1] = test: Antibacterial activity against Klebsiella pneumoniae at 100 ug/ml by disk diffusion method; assay type: functional; settings: for zone of inhibition at 100 µg/mL: read-out: IZ; procedure, shortened: as §1
Pseudomonas aeruginosa = test: Antibacterial activity against Pseudomonas aeruginosa at 100 ug/ml by disk diffusion method; assay type: functional; settings: for zone of inhibition at 100 µg/mL: read-out: IZ; procedure, shortened: as §1
Bacillus pumilus [2] = test: Antibacterial activity against Bacillus pumilus by broth dilution technique
Bacillus subtilis [3] = test: Antibacterial activity against Bacillus subtilis at 100 ug/ml by disk diffusion method; assay type: functional; settings: read-out: IZ; procedure, shortened: as §1
Klebsiella pneumoniae [4] = test: Antibacterial activity against Klebsiella pneumoniae by broth dilution technique
Bacillus subtilis [5] = test: Antibacterial activity against Bacillus subtilis by broth dilution technique
Staphylococcus aureus = test: Antibacterial activity against Staphylococcus aureus at 100 ug/ml by disk diffusion method; assay type: functional; settings: read-out: IZ; procedure, shortened: as §1
Bacillus pumilus [6] = test: Antibacterial activity against Bacillus pumilus at 100 ug/ml by disk diffusion method; assay type: functional; settings: read-out: IZ; procedure, shortened: as §1

Compound | zone of inhibition at 100 µg/mL (Escherichia coli) [mm] | zone of inhibition at 100 µg/mL (Klebsiella pneumoniae [1]) [mm] | zone of inhibition at 100 µg/mL (Pseudomonas aeruginosa) [mm] | MIC (Bacillus pumilus [2]) [µg/mL] | zone of inhibition at 100 µg/mL (Bacillus subtilis [3]) [mm] | MIC (Klebsiella pneumoniae [4]) [µg/mL] | MIC (Bacillus subtilis [5]) [µg/mL] | zone of inhibition at 100 µg/mL (Staphylococcus aureus) [mm] | zone of inhibition at 100 µg/mL (Bacillus pumilus [6]) [mm] | inhibition zone (IZ) (Escherichia coli) | inhibition zone (IZ) (Klebsiella pneumoniae [1]) | inhibition zone (IZ) (Pseudomonas aeruginosa)
O=C(O)c1cn(C2CC2)c2cc(N3CCNCC3)c(F)cc2c1=O [CIPROFLOXACIN] | 27 | 19 | 32 | 0.25 (≈ 0.754 µM) | 38 | 12.5 (≈ 37.7 µM) | 0.06 (≈ 0.181 µM) | 22 | 36 | – | – | –
CNc1nc(N/N=C/c2ccc(C=O)cc2)nc(N(C)C)n1 | 12 | 12 | 10 | – | 10 | – | – | 10 | 11 | – | – | –
CN(C)c1nc(N/N=C/c2ccc(C=O)cc2)nc(N(C)C)n1 | – | – | – | – | 10 | – | – | 9 | 10 | inactive | inactive | inactive
CNc1nc(NC)nc(N/N=C/c2ccc(C=O)cc2)n1 | 14 | 14 | 11 | – | 12 | – | – | 11 | 10 | – | – | –
CNc1nc(N)nc(N/N=C/c2ccc(C=O)cc2)n1 | 15 | 15 | 13 | – | 18 | – | – | 9 | 13 | – | – | –
Nc1nc(N)nc(N/N=C/c2ccc(C=O)cc2)n1 | 15 | – | 11 | – | 16 | – | – | 9 | 15 | – | inactive | –
